The values that follow come from ChEMBL document CHEMBL4196177, “Synthesis, Evaluation, and Structure-Activity Relationship Study of Lanosterol Derivatives To Reverse Mutant-Crystallin-Induced Protein Aggregation” (J Med Chem, 2018).

Type in all cases: cell-based
Test [1] deals with T1, Alpha-crystallin B chain (Homo sapiens), P02511 [R120G].
T1 sequence (whole entry): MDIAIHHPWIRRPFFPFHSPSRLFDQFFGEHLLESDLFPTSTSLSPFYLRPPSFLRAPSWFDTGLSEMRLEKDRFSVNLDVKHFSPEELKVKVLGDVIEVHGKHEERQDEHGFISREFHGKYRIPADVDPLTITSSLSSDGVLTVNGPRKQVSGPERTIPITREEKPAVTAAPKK
Description: Inhibition of alpha-crystallin B R120G mutant (unknown origin)-induced intracellular protein aggregation expressed in human HeLa cells at 0.4 uM incubated for 6 to 8 hrs by fluorescence microscopy relative to untreated control. The method, boiled down: (§1)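 Cells were transfected with mutant crystallin constructs using Lipofectamine 2000 and cultured for 16 h until the overexpressed mutants formed aggregates. Compounds were then added to the culture medium and incubated for 6~8 h. Aggregate dissolution was scored by fluorescence microscopy. For αB R120G, % inhibition at 0.4 and 4 µM was calculated against DMSO-treated cells; values are mean ± error.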

Test [2] relates to T2, Beta-crystallin B2 (Homo sapiens), P43320 [V187E].
T2 sequence (whole entry): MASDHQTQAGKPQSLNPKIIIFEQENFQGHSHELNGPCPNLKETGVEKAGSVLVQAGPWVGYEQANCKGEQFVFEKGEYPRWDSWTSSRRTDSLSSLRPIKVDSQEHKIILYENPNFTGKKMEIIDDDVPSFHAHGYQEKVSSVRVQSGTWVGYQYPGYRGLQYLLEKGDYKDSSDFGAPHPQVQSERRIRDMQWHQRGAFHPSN
Description: Inhibition of beta-crystallin B2 V187E mutant (unknown origin)-induced intracellular protein aggregation expressed in human HeLa cells at 0.4 uM incubated for 6 to 8 hrs by fluorescence microscopy relative to untreated control.

The subject of test [3] is T3, Gamma-crystallin C (Homo sapiens), P07315 [G129C].
T3 sequence (whole entry): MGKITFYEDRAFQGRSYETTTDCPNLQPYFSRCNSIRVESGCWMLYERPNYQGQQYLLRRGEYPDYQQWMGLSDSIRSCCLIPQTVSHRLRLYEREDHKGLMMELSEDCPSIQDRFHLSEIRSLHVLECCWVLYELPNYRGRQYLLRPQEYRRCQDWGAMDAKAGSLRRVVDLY
Description: Inhibition of gamma-crystallin C G129C mutant (unknown origin)-induced intracellular protein aggregation expressed in human HeLa cells at 4 uM incubated for 6 to 8 hrs by fluorescence microscopy relative to untreated control.

In test [4] the test system is T2, Beta-crystallin B2 (Homo sapiens), P43320 [V187E]. Description: Inhibition of beta-crystallin B2 V187E mutant (unknown origin)-induced intracellular protein aggregation expressed in human HLE-B3 cells at 4 uM incubated for 6 to 8 hrs by fluorescence microscopy relative to untreated control.
Test [5] relates to T1, Alpha-crystallin B chain (Homo sapiens), P02511 [R120G]. Description: Inhibition of alpha-crystallin B R120G mutant (unknown origin)-induced intracellular protein aggregation expressed in human HLE-B3 cells at 0.4 uM incubated for 6 to 8 hrs by fluorescence microscopy relative to untreated control. The method, boiled down:
as §1

The test system is the same in test [6]. Description: Inhibition of alpha-crystallin B R120G mutant (unknown origin)-induced intracellular protein aggregation expressed in human HLE-B3 cells at 4 uM incubated for 6 to 8 hrs by fluorescence microscopy relative to untreated control. The method, boiled down: as §1
In test [7] the test system is T4, Gamma-crystallin D (Homo sapiens), P07320 [W43R].
T4 sequence (whole entry): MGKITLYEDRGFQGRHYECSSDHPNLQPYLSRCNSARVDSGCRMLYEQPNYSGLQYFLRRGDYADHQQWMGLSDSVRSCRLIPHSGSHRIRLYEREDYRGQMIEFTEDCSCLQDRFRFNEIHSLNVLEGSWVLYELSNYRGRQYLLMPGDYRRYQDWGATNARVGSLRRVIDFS
Description: Inhibition of gamma-crystallin D W43R mutant (unknown origin)-induced intracellular protein aggregation expressed in human HLE-B3 cells at […] incubated for 6 to 8 hrs by fluorescence microscopy relative to untreated control.

The subject of test [8] is T5, Alpha-crystallin A chain (Homo sapiens), P02489 [Y118D].
T5 sequence (whole entry): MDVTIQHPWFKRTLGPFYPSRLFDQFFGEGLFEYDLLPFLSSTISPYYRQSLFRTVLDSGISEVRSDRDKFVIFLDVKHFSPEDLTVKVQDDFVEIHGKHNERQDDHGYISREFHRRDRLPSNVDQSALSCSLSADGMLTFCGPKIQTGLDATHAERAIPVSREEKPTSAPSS
Description: Inhibition of alpha-crystallin A Y118D mutant (unknown origin)-induced intracellular protein aggregation expressed in human HeLa cells at 0.4 uM incubated for 6 to 8 hrs by fluorescence microscopy relative to untreated control.

Test [9] has the same test system. Description: Inhibition of alpha-crystallin A Y118D mutant (unknown origin)-induced intracellular protein aggregation expressed in human HLE-B3 cells at 4 uM incubated for 6 to 8 hrs by fluorescence microscopy relative to untreated control.
Test [10] shares this test system. Description: Inhibition of alpha-crystallin A Y118D mutant (unknown origin)-induced intracellular protein aggregation expressed in human HeLa cells at 4 uM incubated for 6 to 8 hrs by fluorescence microscopy relative to untreated control.
For test [11], the system named is T2, Beta-crystallin B2 (Homo sapiens), P43320 [V187E]. Description: Inhibition of beta-crystallin B2 V187E mutant (unknown origin)-induced intracellular protein aggregation expressed in human HLE-B3 cells at 0.4 uM incubated for 6 to 8 hrs by fluorescence microscopy relative to untreated control.
The test system of test [12] is T3, Gamma-crystallin C (Homo sapiens), P07315 [G129C]. Description: Inhibition of gamma-crystallin C G129C mutant (unknown origin)-induced intracellular protein aggregation expressed in human HLE-B3 cells at 0.4 uM incubated for 6 to 8 hrs by fluorescence microscopy relative to untreated control.
In test [13] the test system is T5, Alpha-crystallin A chain (Homo sapiens), P02489 [Y118D]. Description: Inhibition of alpha-crystallin A Y118D mutant (unknown origin)-induced intracellular protein aggregation expressed in human HLE-B3 cells at 0.4 uM incubated for 6 to 8 hrs by fluorescence microscopy relative to untreated control.
Test [14] concerns T3, Gamma-crystallin C (Homo sapiens), P07315 [G129C]. Description: Inhibition of gamma-crystallin C G129C mutant (unknown origin)-induced intracellular protein aggregation expressed in human HeLa cells at 0.4 uM incubated for 6 to 8 hrs by fluorescence microscopy relative to untreated control.
Test [15] deals with T4, Gamma-crystallin D (Homo sapiens), P07320 [W43R]. Description: Inhibition of gamma-crystallin D W43R mutant (unknown origin)-induced intracellular protein aggregation expressed in human HeLa cells at 0.4 uM incubated for 6 to 8 hrs by fluorescence microscopy relative to untreated control.
Test [16] shares this test system. Description: Inhibition of gamma-crystallin D W43R mutant (unknown origin)-induced intracellular protein aggregation expressed in human HLE-B3 cells at 4 uM incubated for 6 to 8 hrs by fluorescence microscopy relative to untreated control.
The test system of test [17] is T1, Alpha-crystallin B chain (Homo sapiens), P02511 [R120G]. Description: Inhibition of alpha-crystallin B R120G mutant (unknown origin)-induced intracellular protein aggregation expressed in human HeLa cells at 4 uM incubated for 6 to 8 hrs by fluorescence microscopy relative to untreated control. The method, boiled down:
as §1

The subject of test [18] is T2, Beta-crystallin B2 (Homo sapiens), P43320 [V187E]. Description: Inhibition of beta-crystallin B2 V187E mutant (unknown origin)-induced intracellular protein aggregation expressed in human HeLa cells at 4 uM incubated for 6 to 8 hrs by fluorescence microscopy relative to untreated control.
Test [19] has as its system T3, Gamma-crystallin C (Homo sapiens), P07315 [G129C]. Description: Inhibition of gamma-crystallin C G129C mutant (unknown origin)-induced intracellular protein aggregation expressed in human HLE-B3 cells at 4 uM incubated for 6 to 8 hrs by fluorescence microscopy relative to untreated control.
The test system of test [20] is T4, Gamma-crystallin D (Homo sapiens), P07320 [W43R]. Description: Inhibition of gamma-crystallin D W43R mutant (unknown origin)-induced intracellular protein aggregation expressed in human HeLa cells at 4 uM incubated for 6 to 8 hrs by fluorescence microscopy relative to untreated control.

The structures appear in SMILES notation. Activity calls are given as the source filed them. The rule behind the calls is not given here.

As for `C[C@H](CCCC(C)(C)O)[C@H]1CC[C@@]2(C)C3=C(CC[C@]12C)[C@@]1(C)C[C@@H](F)[C@H](O)C(C)(C)[C@@H]1CC3`, the inhibition entry in test [1], in test [2], in [3], in test [4], in [5] and in [6] was “Active” in each case. For the same compound, the inhibition result in [7], in test [8], in [9], in test [10], in test [11] and in test [12] was “Active” each time. The inhibition entry in [13], in [14], in test [15], in [16], in test [17] and in test [18] was “Active” in each case. In addition, the inhibition result in test [19] and in test [20] was “Active” in each case.
For `C[C@H](CCCC(C)(C)O)[C@H]1CC[C@@]2(C)C3=C(CC[C@]12C)[C@@]1(C)CCC(=O)C(C)(C)[C@@H]1CC3`, the inhibition entry in test [1], in [2], in test [3], in [4], in test [5] and in [6] was “Active” each time. For the same compound, the inhibition entry in test [7], in test [8], in [9], in test [10], in test [11] and in test [12] was “Active” in each case. The inhibition result in test [13], in test [14], in test [15], in test [16], in test [17] and in [18] was “Active” throughout. Also, the inhibition entry in [19] and in test [20] was “Active” in each case.
Consider `C[C@H](CCCC(C)(C)O)[C@H]1CC[C@@]2(C)C3=C(CC[C@]12C)[C@@]1(C)C[C@@H](F)[C@@H](O)C(C)(C)[C@@H]1CC3`, for which the inhibition result in test [1], in test [2], in test [3], in [4], in test [5] and in test [6] was “Active” throughout. Moreover, the inhibition result in test [7], in test [8], in test [9], in test [10], in test [11] and in [12] was “Active” throughout. In addition, the inhibition entry in test [13], in test [14], in test [15], in test [16], in test [17] and in test [18] was “Active” in each case. Further, the inhibition result in test [19] and in test [20] was “Active” in each case.
Consider `C[C@H](CCCC(C)(C)O)[C@H]1CC[C@@]2(C)C3=CC[C@H]4C(C)(C)[C@@H](O)CC[C@]4(C)C3=CC[C@]12C`, for which the inhibition result in test [1], in test [2], in [3], in [4], in [5] and in [6] was “Active” throughout. For the same compound, the inhibition entry in [7], in test [8], in test [9], in test [10], in test [11] and in [12] was “Active” throughout. Moreover, the inhibition entry in [13], in test [14], in test [15], in test [16], in test [17] and in [18] was “Active” each time. Further, the inhibition result in test [19] and in test [20] was “Active” in each case.
For the compound `C[C@H](CCCC(C)(C)O)[C@H]1CC[C@@]2(C)[C@@]34CC[C@H]5C(C)(C)/C(=N/O)CC[C@]5(C)[C@]3(CC[C@]12C)O4`, the inhibition result in test [1], in [2], in test [3], in test [4], in test [5] and in test [6] was “inactive” each time. In addition, the inhibition result in test [7], in test [8], in test [9], in test [10], in test [11] and in test [12] was “inactive” in each case. Also, the inhibition result in [13], in [14], in test [15], in [16], in test [17] and in test [18] was “inactive” each time. Besides, the inhibition entry in test [19] and in test [20] was “inactive” in each case.
